This note sets out measurements from PMC2889702 (ACS chemical neuroscience, 2010).

“Also recorded” adds a separate entry of the source.

Holding throughout (assay type): cell-based
For one experiment, the target named is rat mGluR1 (Rattus norvegicus, UniProt P23385). A digest of the protocol: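 Rat mGluR1 stably expressed in BHK cells. Test compound run as a full 1:3 serial-dilution concentration–response, top final concentration 30 μM. Cells preincubated ~2.5 min with compound, then given an EC20 glutamate concentration, then EC80 glutamate 2 min later. Antagonism taken as blockade of the EC80 response. Data normalized to percent maximal glutamate response.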

The target of experiment [1] is T1, human mGluR4 (Homo sapiens, UniProt Q14833). Put plainly: calcium mobilization potency assay. Particulars: for fold increase in potency against hmGluR4: compared to PHCCC / (−)-PHCCC. Background: A change in cytosolic calcium serves as a functional read-out for many receptors and channels.
Experiment [2] has as its target T1, human mGluR4. The following applies: compared to (−)-PHCCC.
The next experiment relates to other mGluR subtypes. Put plainly: selectivity against all of the mGluR subtypes. Particulars: 10 μM compound. A digest of the protocol:
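Rat mGluR2, -3, -7, -8 and human mGluR6 were stably expressed in HEK cells coexpressing GIRK1/2. Rat mGluR5 was in HEK cells and rat mGluR1 in BHK cells. Cells received 10 μM final test compound or vehicle, then a full agonist concentration-response (glutamate; L-AP4 for mGluR7). mGluR1 instead: 1:3 compound series to 30 μM top final, EC20 then EC80 glutamate, blockade of EC80 response. Normalized to % Glu Max, triplicate.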

T1 sequence (Q14833 33-912): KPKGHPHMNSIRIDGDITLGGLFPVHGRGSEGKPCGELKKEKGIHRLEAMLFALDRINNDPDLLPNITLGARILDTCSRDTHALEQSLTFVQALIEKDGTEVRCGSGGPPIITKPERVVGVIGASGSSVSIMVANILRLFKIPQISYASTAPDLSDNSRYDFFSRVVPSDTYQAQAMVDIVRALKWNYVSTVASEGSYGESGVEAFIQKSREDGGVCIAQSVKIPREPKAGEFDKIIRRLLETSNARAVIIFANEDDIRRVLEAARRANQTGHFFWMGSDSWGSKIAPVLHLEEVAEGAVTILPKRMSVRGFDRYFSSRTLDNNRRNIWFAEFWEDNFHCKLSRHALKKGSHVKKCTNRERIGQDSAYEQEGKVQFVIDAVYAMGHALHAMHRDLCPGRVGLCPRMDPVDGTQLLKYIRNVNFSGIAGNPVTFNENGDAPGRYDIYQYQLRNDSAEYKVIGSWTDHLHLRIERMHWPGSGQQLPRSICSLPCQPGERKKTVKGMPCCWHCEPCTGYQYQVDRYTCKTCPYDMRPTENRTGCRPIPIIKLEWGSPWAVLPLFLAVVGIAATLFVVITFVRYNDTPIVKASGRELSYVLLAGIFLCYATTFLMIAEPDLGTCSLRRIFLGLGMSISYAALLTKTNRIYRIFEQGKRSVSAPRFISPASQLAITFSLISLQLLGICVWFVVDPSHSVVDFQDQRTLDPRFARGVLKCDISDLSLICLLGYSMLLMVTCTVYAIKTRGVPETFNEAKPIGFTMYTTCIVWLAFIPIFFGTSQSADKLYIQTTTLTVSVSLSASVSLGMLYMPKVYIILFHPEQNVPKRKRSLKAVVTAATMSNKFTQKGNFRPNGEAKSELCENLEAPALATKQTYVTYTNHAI
rat mGluR1, sequence (P23385 19-1199): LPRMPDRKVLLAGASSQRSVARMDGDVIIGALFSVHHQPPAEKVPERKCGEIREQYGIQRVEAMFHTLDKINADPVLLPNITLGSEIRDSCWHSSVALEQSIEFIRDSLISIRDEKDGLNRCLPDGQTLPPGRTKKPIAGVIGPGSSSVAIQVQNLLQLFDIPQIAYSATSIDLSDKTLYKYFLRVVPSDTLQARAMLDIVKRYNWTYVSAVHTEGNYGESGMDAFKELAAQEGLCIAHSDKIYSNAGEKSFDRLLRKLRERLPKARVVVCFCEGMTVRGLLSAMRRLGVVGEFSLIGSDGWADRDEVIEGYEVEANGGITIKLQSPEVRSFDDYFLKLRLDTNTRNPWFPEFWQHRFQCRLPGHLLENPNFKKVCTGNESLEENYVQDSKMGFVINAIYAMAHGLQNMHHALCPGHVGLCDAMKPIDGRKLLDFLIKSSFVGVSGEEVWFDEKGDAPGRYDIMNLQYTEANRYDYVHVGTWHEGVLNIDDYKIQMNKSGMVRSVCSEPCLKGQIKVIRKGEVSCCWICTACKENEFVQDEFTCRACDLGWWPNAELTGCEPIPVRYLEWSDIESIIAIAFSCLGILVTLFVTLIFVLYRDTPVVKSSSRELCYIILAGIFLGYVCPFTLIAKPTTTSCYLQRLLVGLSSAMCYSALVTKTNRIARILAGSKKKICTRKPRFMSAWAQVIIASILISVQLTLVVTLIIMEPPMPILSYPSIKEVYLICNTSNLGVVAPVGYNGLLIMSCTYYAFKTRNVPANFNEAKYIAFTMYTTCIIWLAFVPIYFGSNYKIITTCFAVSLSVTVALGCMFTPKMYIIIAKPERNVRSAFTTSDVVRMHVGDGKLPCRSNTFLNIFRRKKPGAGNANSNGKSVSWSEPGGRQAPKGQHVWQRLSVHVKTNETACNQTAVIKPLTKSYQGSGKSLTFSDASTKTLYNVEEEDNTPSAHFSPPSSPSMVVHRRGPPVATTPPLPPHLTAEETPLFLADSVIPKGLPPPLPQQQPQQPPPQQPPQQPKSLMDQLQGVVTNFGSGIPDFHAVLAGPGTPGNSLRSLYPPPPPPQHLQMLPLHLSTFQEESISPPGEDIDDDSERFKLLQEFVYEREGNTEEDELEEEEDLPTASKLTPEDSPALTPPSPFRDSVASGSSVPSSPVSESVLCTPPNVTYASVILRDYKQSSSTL

One may read the IC50 as the concentration that inhibits the measured activity by half. With `O=C(Nc1ccccc1)C12CC1/C(=N\O)c1ccccc1O2` (racemic) [(±)-PHCCC, PHCCC], the “% Glu Max (mGluR1)” value on rat mGluR1 (rat mGluR1, normalized to percent maximal glutamate response) is given as 23%. Further, the IC50 on rat mGluR1 (read-out: mGluR1 IC50) was determined as 2.1 µM.

For the compound `O=C(Nc1ccccn1)C12CC1/C(=N\O)c1ccccc1O2` (single isomer, unassigned; (-)) [(−)-10c], on human mGluR4 [1] (30 μM compound alone, before glutamate addition, calcium mobilization), the “agonist activity of compound added alone” value was “do not exhibit agonist activity; also recorded: only act in the presence of glutamate”. Moreover, the “agonist activity of compound added alone at higher concentrations” value on human mGluR4 [1] (>30 μM compound alone, data not shown) is reported as “some intrinsic agonist activity”. Also, the “fold increase in potency against hmGluR4” value at human mGluR4 [1] (listed as 10c) was > 4 fold; at human mGluR4 [1] (listed as (-)-10c) it was 4 fold. Also, the “fold enhancement in efficacy” value on human mGluR4 [2] is given as 2 fold. Besides, the “activity against the other mGluR subtypes tested” value in the experiment with other mGluR subtypes was “devoid of activity”.

Usually EC50 stands for the concentration at which the effect is half-maximal. Take `O=C(Nc1ccccn1)C12CC1/C(=N\O)c1ccccc1O2` (stereo not shown) [Compound 5i, (E)-7-(Hydroxyimino)-N-(pyridin-2-yl)-1,1a,7,7a-tetrahydrocyclopropa[b]chromene-1a-carboxamide]: on human mGluR4 [1], the EC50 was found to be 0.87 µM. Moreover, the mGluR1 activity entry on rat mGluR1 (result in words, NAM=negative allosteric modulator) is “devoid of any mGluR1 activity”.
